ERAP1 HTS inh: inhibitors of human ERAP1 aminopeptidase. Q9NZ08. recombinant ERAP1, Leu-AMC fluorescence, 60 min. inhibition, % at 10.7 µM. 0.15% of 340,000 active;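 active means mean replicate inhibition of at least 30%, or all replicates individually reaching that 30% level; inactive means mean below 30% and not every replicate reaching it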;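 further: 0% = neutral control wells and 100% = L-leucinethiol positive control wells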
CAL PDZ FP-1: human CAL PDZ-peptide interaction inhibition. purified CAL PDZ, TMR-peptide fluorescence polarization, 1 h. inhibition, % at 20 µM. 0.02% of 330,000 active;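 active means highest replicate inhibition of at least 40%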;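 further: plate controls were DMSO neutral control wells for no effect and unlabeled competitor peptide control wells for full effect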
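Material – purified CerCALP PDZ construct · Detection – FP readout, S and P plane fluorescence · Measure – percent inhibition from loss of millipolarization · Controls – unlabelled peptide for full inhibition, DMSO wells as neutral · Probe or stimulus – TMR-labelled reporter peptide T*-PRC34 bound in PDZ groove · Times – 1 h at RT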
CAL PDZ FP-2: inhibitors of human CAL PDZ peptide binding; Q9HD26; purified CAL PDZ, TMR-peptide fluorescence polarization, 1 h; inhibition, % at 24.9 µM; 0.92% of 300,000 active;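 active means mean inhibition of at least 30% with at least half of replicates also reaching 30%; inconclusive means no clear call, values can overlap the other calls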;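 further: 0% = DMSO neutral control and 100% = excess unlabeled competitor peptide PRC23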
SIRT5 block: inhibitors of human sirtuin-5 desuccinylase. 1.1% of 330,000 active. Q9NXA8. Purified SirT5, succinyl-peptide AMC, trypsin-coupled fluorescence. inhibition, % at 15 µM; in the data active means inhibition above about 15%; inconclusive means no clear call, values can overlap the other calls
Target sequence (Q9NXA8 whole entry, looked up): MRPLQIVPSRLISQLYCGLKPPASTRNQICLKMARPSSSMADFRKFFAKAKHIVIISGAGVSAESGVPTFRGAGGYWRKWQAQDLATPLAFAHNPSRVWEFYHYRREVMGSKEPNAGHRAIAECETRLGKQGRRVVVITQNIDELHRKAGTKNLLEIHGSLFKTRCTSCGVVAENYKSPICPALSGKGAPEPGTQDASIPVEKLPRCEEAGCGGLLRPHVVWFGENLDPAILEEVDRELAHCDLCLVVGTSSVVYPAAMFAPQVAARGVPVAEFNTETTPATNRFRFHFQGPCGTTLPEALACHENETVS
S100A4 MyoIIA: S100A4-myosin IIA interaction inhibition; P26447; S100A4/TAMRA-MyoIIA peptide fluorescence polarization; inhibition, % at 10.7 µM; 0.14% of 360,000 active;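 active means mean inhibition of at least 70% across replicates, with every replicate also reaching that level; inconclusive means mean inhibition reaches 70% but some replicates fall short; inactive means mean inhibition below 70%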
Target sequence (P26447 whole entry, looked up): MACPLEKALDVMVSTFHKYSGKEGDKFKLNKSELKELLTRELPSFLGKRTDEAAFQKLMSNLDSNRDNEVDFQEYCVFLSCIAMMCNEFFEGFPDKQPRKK
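incubation = readout 5 min after mixing, signal stable up to 60 min | system = S100A4 monomer protein | buffer or medium = HEPES pH 7.2 with CaCl2, KCl, NaCl, DTT, Triton | benchmarks = neutral control DMSO, positive control TFP | also added = fluorescent myosin IIA peptide, 5 nM | compound dosing = one concentration per compound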
DENV2 CPE rescue: protects cells from dengue virus 2 cytopathic effect | 1.7% of 350,000 active | DENV2-infected cells, cytopathic effect rescue, plate reader | AID 651640 | CPE inhibition, % at 9.99 µM; in the data active means CPE inhibition above about 20%, passing the limit was not always enough; inconclusive means no clear call, values can overlap the other calls; tested in BHK-21 cells;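 further: 0% = median of neutral control wells and 100% = median of positive control wells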
* = called active by the depositor; u = inconclusive; x = no result given; + = active, no number. Hits are enriched below; roughly 2.9% of the tested compounds scored in any of these assays.

SMILES	ERAP1 HTS inh	CAL PDZ FP-1	CAL PDZ FP-2	SIRT5 block	S100A4 MyoIIA	DENV2 CPE rescue
O=C(O)Cc1ccc(N=Nc2c(O)c(C(=O)O)cc3ccccc23)cc1	-4	-1	-3	31*	1	-8
CCC(=O)Nc1ccc2c(c1)OC[C@@H](C)N(Cc1ccccn1)C[C@@H](C)[C@@H](OC)CN(C)C2=O	4	x	x	15*	36	12
Cc1csc(=O)n1CC(=O)OCc1nnc(-c2ccc(Cl)cc2)o1	1	-6	0	-4	+	4
C[C@@H]1CN([C@@H](C)CO)S(=O)(=O)c2ccc(C3=CCCCC3)cc2O[C@@H]1CN(C)C(=O)C1CCCCC1	0	x	x	6	1	15
Cc1ccc(S(=O)(=O)N(C)C[C@@H]2OCCCC[C@@H](C)Oc3ccc(NS(C)(=O)=O)cc3C(=O)N([C@@H](C)CO)C[C@H]2C)cc1	0	x	x	2	0	36*
Nc1nc(-c2ccc([N+](=O)[O-])cc2)cc(=O)[nH]1	0	1	-2	5	-2	133*
CCS(=O)(=O)N1CCCCN2[C@@H](CO)[C@@H](c3ccc(-c4ccc(C#N)cc4)cc3)[C@@H]2C1	0	x	x	-1	-8	45*
CC(C)(C)c1ccc(C(=O)NCCC(=O)NNC(=O)COc2ccc(F)cc2)cc1	1	0	33*	-1	0	1
O=C(Cc1ccccn1)N1CC(=O)N2[C@H](C1)[C@@H](c1ccc(C#CC3CC3)cc1)[C@@H]2CO	-1	x	x	0	-7	-5
COCCSc1nnc(NC(=O)Cc2ccc(OC)c(OC)c2)s1	-3	-23	1	-2	2	-2
Cc1ccccc1Nc1c(-c2ccccn2)nc2ccccn12	2	0	82*	-2	0	-9
CCCNC(=O)N1C[C@H](C)[C@H](OC)CN(C)C(=O)c2ccc(NC(=O)C3CCC3)cc2OC[C@@H]1C	x	x	x	-16	7	-2
Cc1ccc(S(=O)(=O)Nc2ccc3c(c2)CC(=O)N([C@H](C)CO)C[C@H](C)[C@@H](CN(C)C(=O)Nc2ccc(F)cc2)O3)cc1	2	x	x	6	1	16
COc1cccc(CNC(=O)C[C@@H]2CC[C@@H]3[C@@H](COc4ccc(NC(=O)c5cccs5)cc4C(=O)N3C)O2)c1	0	x	x	-1	-35	-5
O=C(C[C@@H]1CC[C@@H]2NC[C@@H](O)COC[C@H]2O1)N1CCc2ccccc2C1	0	x	x	0	-2	7
Cc1cccc(N(O)C(=O)Nc2cccc(Cl)c2)c1	0	-1	31*	x	8	1
CO[C@@H]1CN(C)C(=O)c2ccc(NC(=O)C3CCCC3)cc2OC[C@H](C)N(CCC(F)(F)F)C[C@@H]1C	2	x	x	6	-4	6
CCC(=O)Nc1ccc2c(c1)OC[C@@H](C)N(Cc1ccccc1C(=O)O)C[C@@H](C)[C@H](OC)CN(C)C2=O	-4	x	x	-4	-6	0
Cc1ccc(NC(=O)CCC(=O)N/N=C/c2ccccc2O)cc1	1	-3	-4	0	0	-2
O=C(C[C@H]1C=C[C@H](NC(=O)Cc2ccccn2)[C@@H](CO)O1)NCCc1ccncc1	-3	x	x	11	2	23*
CCCN1C[C@@H](C)[C@H](OC)CN(C)C(=O)c2cc(NC(=O)c3cnccn3)ccc2OC[C@H]1C	x	x	x	17*	-8	1
CCOc1ccc(C2=CC(=O)C[C@H](c3ccc(OC)cc3)C2)cc1	1	0	-2	-4	-23	26*
Cc1noc(C)c1NC(=O)N(C)C[C@@H]1OCCCC[C@H](C)Oc2ccc(NS(=O)(=O)c3c(C)noc3C)cc2C(=O)N([C@H](C)CO)C[C@@H]1C	-2	x	x	-1	-5	-8
C[C@H](CO)N1C[C@H](C)[C@@H](CN(C)C(=O)c2ccccn2)Oc2ncc(Br)cc2C1=O	-2	x	x	0	5	3
COCC(=O)Nc1ccc2c(c1)[C@H]1C[C@H](CC(=O)NCc3cccc(F)c3)O[C@H](CO)[C@H]1O2	-3	x	x	-3	1	11
SMILES	ERAP1 HTS inh	CAL PDZ FP-1	CAL PDZ FP-2	SIRT5 block	S100A4 MyoIIA	DENV2 CPE rescue
COc1ccc(C#Cc2ccc([C@H]3[C@H]4CN(S(=O)(=O)c5ccccc5)CCCCN4[C@H]3CO)cc2)cc1	2	x	x	6	123*	-8
CC(C)(C)N(Cc1ccccc1)C(=O)COC(=O)c1ccc(Br)o1	-1	0	-5	1	-4	19
C[C@@H]1CN([C@@H](C)CO)C(=O)c2ccccc2-c2ccccc2CO[C@H]1CN(C)S(=O)(=O)c1ccc(Cl)cc1	-2	x	x	15*	3	0
CC(=O)c1ccc(N2CCN(C(=O)Cc3n[nH]c(=O)c4ccccc34)CC2)cc1	-3	-2	-6	16*	-1	1
CCc1cccc(C)c1NC(=O)c1cc(=O)[nH]c2ccc(S(=O)(=O)N3CCOCC3)cc12	95*	-2	-2	-2	0	1
CCCNC(=O)Nc1ccc2c(c1)OC[C@@H](C)N(C(=O)C1CCCCC1)C[C@@H](C)[C@@H](OC)CN(C)C2=O	0	x	x	1	-11	u
Cc1ccc(S(=O)(=O)Nc2ccc3c(c2)C(=O)N([C@@H](C)CO)C[C@H](C)[C@H](CN(C)C(=O)Nc2cccc4ccccc24)OCCCC[C@@H](C)O3)cc1	0	x	x	0	9	-3
Cc1cn(S(=O)(=O)c2ccc(Cl)cc2)c(C)n1	-1	-1	78*	-6	4	x
CCC(C)[C@H](NC(=O)[C@@H]1Cc2ccccc2CN1)C(=O)NCc1ccc(C)cc1 (some centres undefined)	-4	x	x	0	-3	92*
CC1CCC(NC(=O)CCN2C(=O)C3CC=CCC3C2=O)CC1 (centres undefined)	-2	0	67*	3	7	-4
O=C(c1ccc2nccnc2c1)N1CCN(c2ccccc2)CC1	-2	-3	-4	-2	-1	35*
Cc1cc(C)cc(NC(=O)Cn2nnc(C(=O)NCc3cccs3)c2N)c1	-1	-2	-3	-3	3	27*
CCN(CC)S(=O)(=O)c1ccc(N2CCOCC2)c(NC(=O)c2ccccc2)c1	-1	0	1	0	-3	26*
CO[C@H]1CN(C)C(=O)c2ccc(NS(=O)(=O)c3cccc(F)c3)cc2OC[C@@H](C)N(Cc2cc(F)ccc2F)C[C@@H]1C	-2	x	x	x	1	-8
C[C@@H]1CN([C@@H](C)CO)C(=O)Cc2cc(NC(=O)Nc3ccccc3)ccc2O[C@H]1CN(C)S(=O)(=O)c1cccs1	-1	x	x	2	-3	25*
O=C(CCN1CCCCC1)NCC[C@@H]1CC[C@@H](NC(=O)C2CCOCC2)[C@@H](CO)O1	4	x	x	7	-1	-7
CC#CC[N+](C)(CC#CC)CC(=O)c1ccccc1	-3	1	58*	-3	4	-5
COC(=O)c1ccc(NC(=O)c2sc3nc(-c4ccccc4)cn3c2C)cc1	x	0	x	x	x	x
C/C=C/c1ccc2c(c1)O[C@H](CN(C)Cc1ccccc1F)[C@H](C)CN([C@H](C)CO)S2(=O)=O	0	x	x	13*	-8	11
COC(=O)c1ccccc1NC(=O)c1cc[n+](C)cc1	0	0	x	0	-6	3
COc1ccc(C#Cc2ccc([C@@H]3[C@@H](CO)N4C(=O)CN(C(=O)c5ccncc5)C[C@@H]34)cc2)cc1	1	x	x	0	-1	38*
